This is an account of results in ChEMBL document CHEMBL4823260, “From High-Throughput Screening to Target Validation: Benzo[d]isothiazoles as Potent and Selective Agonists of Human Transient Receptor Potential Cation Channel Subfamily M Member 5 Possessing In Vivo Gastrointestinal Prokinetic Activity in Rodents” (J Med Chem, 2021).

A value given as a limit tells only on which side of the number the result lay.

The nature of series [1]: Clast in CD-1 mouse at 10 mg/kg, po measured up to 24 hrs. The format is ADME, organism-based. Particulars: in vivo, read-out: Clast.
A short description of series [2]: Half life in CD-1 mouse at 1 mg/kg, iv measured up to 24 hrs. Particulars: in vivo. The format is ADME, organism-based.
A short description of series [3]: AUClast in CD-1 mouse at 10 mg/kg, po measured up to 24 hrs. The format is ADME, organism-based. Also on record: route oral, dose 10 mg/kg, time <=24. Particulars: in vivo.
The nature of series [4]: AUClast in CD-1 mouse at 1 mg/kg, iv measured up to 24 hrs. Particulars: in vivo. Also on record: route intravenous, dose 1 mg/kg, time <=24. The format is ADME, organism-based.
The nature of series [5]: Volume of distribution at steady state in CD-1 mouse at 1 mg/kg, iv measured up to 24 hrs. The format is ADME, organism-based. Particulars: in vivo, read-out: Vdss.
Series [6] relates to Mus musculus. Put plainly: Gastroprokinetic activity in CD-1 mouse assessed as stimulation of gastrointestinal motility by measuring total fecal weight at 1 mg/kg, po measured after 6 hrs (reference value: 0.43 +/-0.05 g). The format is functional.
Series [7] can be described thus: Drug concentration in C57BL6 mouse plasma at 100 mg/kg, po administered as single dose measured after 6 hrs by LC-MS/MS analysis. The format is ADME, organism-based. The method, boiled down:
(§1)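 Single oral dose of 1, 3 or 100 mg/kg in mouse. Plasma (ng/mL) and colon and ileum (ng/g) exposure sampled at 6, 24 and 48 h, and at 72 h for the top dose; mean values reported.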

A short description of series [8]: Drug concentration in C57BL6 mouse colon at 3 mg/kg, po administered as single dose measured after 24 to 48 hrs by LC-MS/MS analysis. The format is ADME, organism-based. Particulars: in vivo, time 24-48 hrs. The method, boiled down:
as §1

Series [9] concerns Mus musculus. Put plainly: Gastroprokinetic activity in CD-1 mouse assessed as stimulation of gastrointestinal motility by measuring fecal number at 10 mg/kg, po measured after 2 hrs (reference value: 5.3 +/-0.7). The series is classed as functional.
The subject of series [10] is Mus musculus. Put plainly: Gastroprokinetic activity in CD-1 mouse assessed as stimulation of gastrointestinal motility by measuring total fecal weight at 100 mg/kg, po measured after 6 hrs (reference value: 0.43 +/-0.05 g).
A short description of series [11]: Drug concentration in C57BL6 mouse ileum at 1 mg/kg, po administered as single dose measured after 6 to 48 hrs by LC-MS/MS analysis. The format is ADME, organism-based. Particulars: in vivo, time 6-48 hrs. The essentials:
as §1

Series [12] in a line: Drug concentration in C57BL6 mouse ileum at 100 mg/kg, po administered as single dose measured after 6 hrs by LC-MS/MS analysis. Particulars: read-out: Ct. The series is classed as ADME, organism-based. The method, boiled down: as §1
Series [13] has as its system Mus musculus. Put plainly: Gastroprokinetic activity in CD-1 mouse assessed as stimulation of gastrointestinal motility by measuring fecal number at 100 mg/kg, po measured after 2 hrs (reference value: 5.3 +/-0.7). The format is functional.
A short description of series [14]: Drug concentration in C57BL6 mouse colon at 100 mg/kg, po administered as single dose measured after 48 hrs by LC-MS/MS analysis. Particulars: read-out: Ct. The format is ADME, organism-based. The method, boiled down: as §1
Series [15] can be described thus: Drug concentration in C57BL6 mouse colon at 1 mg/kg, po administered as single dose measured after 6 hrs by LC-MS/MS analysis. The format is ADME, organism-based. Particulars: read-out: Ct. The method, boiled down: as §1
Series [16] deals with Mus musculus. Put plainly: Gastroprokinetic activity in CD-1 mouse assessed as stimulation of gastrointestinal motility by measuring fecal number at 1 mg/kg, po measured after 1 hrs (reference value: 3 +/-0.8). The format is functional.
A short description of series [17]: Drug concentration in C57BL6 mouse ileum at 3 mg/kg, po administered as single dose measured after 6 to 48 hrs by LC-MS/MS analysis. Particulars: in vivo, time 6-48 hrs. The format is ADME, organism-based. The essentials: as §1
Series [18] can be described thus: Drug concentration in C57BL6 mouse colon at 1 mg/kg, po administered as single dose measured after 24 to 48 hrs by LC-MS/MS analysis. The format is ADME, organism-based. Particulars: in vivo, time 24-48 hrs. The essentials:
as §1

The subject of series [19] is Mus musculus. The series can be described thus: Gastroprokinetic activity in CD-1 mouse assessed as stimulation of gastrointestinal motility by measuring total fecal weight at 10 mg/kg, po measured after 6 hrs (reference value: 0.43 +/-0.05 g).
The test system of series [20] is Mus musculus. Put plainly: Gastroprokinetic activity in CD-1 mouse assessed as stimulation of gastrointestinal motility by measuring total fecal weight at 100 mg/kg, po measured after 2 hrs (reference value: 0.13 +/-0.02 g). The series is classed as functional.
Series [21] relates to Mus musculus. Put plainly: Gastroprokinetic activity in CD-1 mouse assessed as stimulation of gastrointestinal motility by measuring fecal number at 1 mg/kg, po measured after 3 hrs (reference value: 9.1 +/-1.1). The format is functional.
Series [22] can be described thus: Toxicity in CD-1 mouse assessed as effect on behavioral change at 1 to 100 mg/kg, po measured up to 6 hrs. The series is classed as organism-based. Particulars: in vivo, dose 1-100 mg/kg. The essentials: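 CD-1 mice dosed orally at 1, 10 or 100 mg/kg or with formulation vehicle (N = 12/group). General health status, locomotion and general behaviour observed at 1, 2, 3 and 6 h after treatment, alongside fecal collection in single grid-floored cages.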

For series [23], the system named is Mus musculus. Put plainly: Gastroprokinetic activity in CD-1 mouse assessed as stimulation of gastrointestinal motility by measuring total fecal weight at 100 mg/kg, po measured after 3 hrs (reference value: 0.21 +/-0.03 g). The series is classed as functional.
The subject of series [24] is Mus musculus. Put plainly: Gastroprokinetic activity in CD-1 mouse assessed as stimulation of gastrointestinal motility by measuring total fecal weight at 10 mg/kg, po measured after 2 hrs (reference value: 0.13 +/-0.02 g). The series is classed as functional.
Series [25] concerns Mus musculus. Put plainly: Gastroprokinetic activity in CD-1 mouse assessed as stimulation of gastrointestinal motility by measuring total fecal weight at 1 mg/kg, po measured after 3 hrs (reference value: 0.21 +/-0.03 g). The series is classed as functional.
Series [26] has as its system Mus musculus. The series can be described thus: Gastroprokinetic activity in CD-1 mouse assessed as stimulation of gastrointestinal motility by measuring fecal number at 10 mg/kg, po measured after 1 hrs (reference value: 3 +/-0.8). The format is functional.
Series [27] deals with Mus musculus. The series can be described thus: Gastroprokinetic activity in CD-1 mouse assessed as stimulation of gastrointestinal motility by measuring total fecal weight at 1 mg/kg, po measured after 1 hrs (reference value: 0.08 +/-0.02 g). The series is classed as functional.
A short description of series [28]: Drug concentration in C57BL6 mouse ileum at 100 mg/kg, po administered as single dose measured after 48 to 72 hrs by LC-MS/MS analysis. The format is ADME, organism-based. Particulars: in vivo, time 48-72 hrs. The essentials: as §1
The test system of series [29] is Mus musculus. Put plainly: Gastroprokinetic activity in CD-1 mouse assessed as stimulation of gastrointestinal motility by measuring fecal number at 1 mg/kg, po measured after 6 hrs (reference value: 20.1 +/-1.4). The format is functional.
The test system of series [30] is Mus musculus. The series can be described thus: Gastroprokinetic activity in CD-1 mouse assessed as stimulation of gastrointestinal motility by measuring total fecal weight at 100 mg/kg, po measured after 1 hrs (reference value: 0.08 +/-0.02 g). The format is functional.
Series [31] concerns Mus musculus. The series can be described thus: Gastroprokinetic activity in CD-1 mouse assessed as stimulation of gastrointestinal motility by measuring total fecal weight at 10 mg/kg, po measured after 1 hrs (reference value: 0.08 +/-0.02 g). The format is functional.
Series [32] deals with Mus musculus. Put plainly: Gastroprokinetic activity in CD-1 mouse assessed as stimulation of gastrointestinal motility by measuring fecal number at 100 mg/kg, po measured after 6 hrs (reference value: 20.1 +/-1.4). The format is functional.
In series [33] the test system is Mus musculus. The series can be described thus: Gastroprokinetic activity in CD-1 mouse assessed as stimulation of gastrointestinal motility by measuring fecal number at 100 mg/kg, po measured after 3 hrs (reference value: 9.1 +/-1.1). The series is classed as functional.

For `Clc1cnc(CNc2ccc3cnsc3c2)s1`, the concentration at 24 h in series [1] turned out to be 2.76 ng/mL. The molecule further gave a half-life in [2] of 48.6 min. This molecule returned an AUC(0-t) at 24 h in [3] of 94.3 ng·h/mL. In series [4], this molecule displayed an AUClast of 541 ng·h/mL. In addition, the Vd in series [5] amounted to 1.12 L/kg.

For the molecule `Clc1cnc(CNc2cc3sncc3cc2Cl)s1`, the Activity in series [6] was 0.45 g; in series [9], 7.3; in [10] it was 0.49 g; in [13], 10.2; in series [16], 4.3; in series [19], 0.39 g. Further, the Activity in [20] is on record as 0.31 g; in series [21], 11.8; in [22] it was “Non-Toxic”; in series [23], 0.41 g; in [24], 0.18 g; in series [25], 0.23 g. The Activity in series [26] is on record as 3.4; in series [27], 0.09 g; in [29], 24.3; in series [30], 0.12 g; in series [31] it was 0.08 g; in [32], 16.3. Further, the Activity in series [33] came to 13. Also, the concentration at 6 h came out at 22.6 ng/mL in series [7], 7380 ng/g in series [12] and 63.8 ng/g in series [15]. Moreover, the Ct in [8], in series [11], in series [17], in [18] and in [28] was below 20 ng/mL throughout. Also, the concentration at 48 h in [14] amounted to 58 ng/g.

The term half-life denotes the time needed for the level to fall by half in the phase considered. Lower therefore signals rapid decline. What is called AUC(0-t) is exposure summed from dosing to a finite time, without extrapolation to infinity.
